Source: publication PMC6828636 (European Journal of Drug Metabolism and Pharmacokinetics, 2019)
Read-outs that look alike come from different tables or passages of the source.

Columns and labels:
Format in all cases: in vitro ADME
CYP3A4 = CYP3A4 induction in primary-cultured human hepatocytes; conditions: for induction of CYP3A4 enzymatic activity: three donors, 3 days dosing, 0.005–10 mg/l
MATE2-K = MATE2-K (Homo sapiens, UniProt Q86VL8); assay: MATE2-K inhibition in transfected HEK cells
Procedure, shortened: (§1)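 HEK cells were transfected with MRP2, MATE1 or MATE2-K. Pairs were CDCF/benzbromarone (MRP2), metformin/cimetidine (MATE1) and metformin/pyrimethamine (MATE2-K). Probe transport was assessed with and without test compound, and IC50 was determined.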

CYP2E1 = CYP2E1 (Homo sapiens, UniProt P05181); assay: CYP2E1 inhibition in human liver microsomes
Procedure, shortened: (§2)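 Pooled human liver microsomes were incubated with standard CYP-selective substrates, with and without test compound at 0.03–100 μM. Standard selective inhibitors for each isoform ran in parallel as positive controls. Read-out was IC50. For CYP3A4 only, time-dependent inhibition was also tested after 30 min preincubation, using midazolam and testosterone as substrates.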

OAT1 = OAT1 (Homo sapiens, UniProt Q4U2R8); assay: OAT1 uptake inhibition in transfected HEK cells
OAT1, sequence (Q4U2R8 whole entry): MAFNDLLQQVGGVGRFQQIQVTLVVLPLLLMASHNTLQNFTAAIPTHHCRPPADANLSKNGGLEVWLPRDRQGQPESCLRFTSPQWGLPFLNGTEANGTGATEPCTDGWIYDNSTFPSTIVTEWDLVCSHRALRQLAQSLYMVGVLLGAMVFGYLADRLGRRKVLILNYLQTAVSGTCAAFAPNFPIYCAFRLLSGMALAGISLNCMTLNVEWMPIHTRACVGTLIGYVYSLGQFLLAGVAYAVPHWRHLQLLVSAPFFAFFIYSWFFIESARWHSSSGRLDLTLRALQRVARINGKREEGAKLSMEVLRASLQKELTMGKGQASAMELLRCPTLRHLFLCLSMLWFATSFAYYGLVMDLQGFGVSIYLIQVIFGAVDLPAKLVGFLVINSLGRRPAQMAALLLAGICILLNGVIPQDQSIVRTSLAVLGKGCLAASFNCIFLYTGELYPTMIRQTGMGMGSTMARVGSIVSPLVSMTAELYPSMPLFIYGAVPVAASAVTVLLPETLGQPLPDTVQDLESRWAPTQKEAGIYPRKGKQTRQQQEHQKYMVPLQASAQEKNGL
Procedure, shortened: (§3)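 HEK cells overexpressing NTCP, OAT1, OAT3, OATP2B1, OCT1 or OCT2 were incubated with probe substrate. Pairs were estrone 3-sulfate/cyclosporin A (NTCP), PAH/probenecid (OAT1), furosemide/probenecid (OAT3), estrone 3-sulfate/glibenclamide (OATP2B1), 3H-MPP+/decynium 22 (OCT1) and 3H-MPP+/imipramine (OCT2). IC50 was determined with and without test compound, at ≤50 µM for the parent and ≤10 µM for the metabolite.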

MRP2 = MRP2 (Homo sapiens, UniProt Q92887); assay: MRP2 inhibition in transfected HEK cells
MRP2, sequence (Q92887 whole entry): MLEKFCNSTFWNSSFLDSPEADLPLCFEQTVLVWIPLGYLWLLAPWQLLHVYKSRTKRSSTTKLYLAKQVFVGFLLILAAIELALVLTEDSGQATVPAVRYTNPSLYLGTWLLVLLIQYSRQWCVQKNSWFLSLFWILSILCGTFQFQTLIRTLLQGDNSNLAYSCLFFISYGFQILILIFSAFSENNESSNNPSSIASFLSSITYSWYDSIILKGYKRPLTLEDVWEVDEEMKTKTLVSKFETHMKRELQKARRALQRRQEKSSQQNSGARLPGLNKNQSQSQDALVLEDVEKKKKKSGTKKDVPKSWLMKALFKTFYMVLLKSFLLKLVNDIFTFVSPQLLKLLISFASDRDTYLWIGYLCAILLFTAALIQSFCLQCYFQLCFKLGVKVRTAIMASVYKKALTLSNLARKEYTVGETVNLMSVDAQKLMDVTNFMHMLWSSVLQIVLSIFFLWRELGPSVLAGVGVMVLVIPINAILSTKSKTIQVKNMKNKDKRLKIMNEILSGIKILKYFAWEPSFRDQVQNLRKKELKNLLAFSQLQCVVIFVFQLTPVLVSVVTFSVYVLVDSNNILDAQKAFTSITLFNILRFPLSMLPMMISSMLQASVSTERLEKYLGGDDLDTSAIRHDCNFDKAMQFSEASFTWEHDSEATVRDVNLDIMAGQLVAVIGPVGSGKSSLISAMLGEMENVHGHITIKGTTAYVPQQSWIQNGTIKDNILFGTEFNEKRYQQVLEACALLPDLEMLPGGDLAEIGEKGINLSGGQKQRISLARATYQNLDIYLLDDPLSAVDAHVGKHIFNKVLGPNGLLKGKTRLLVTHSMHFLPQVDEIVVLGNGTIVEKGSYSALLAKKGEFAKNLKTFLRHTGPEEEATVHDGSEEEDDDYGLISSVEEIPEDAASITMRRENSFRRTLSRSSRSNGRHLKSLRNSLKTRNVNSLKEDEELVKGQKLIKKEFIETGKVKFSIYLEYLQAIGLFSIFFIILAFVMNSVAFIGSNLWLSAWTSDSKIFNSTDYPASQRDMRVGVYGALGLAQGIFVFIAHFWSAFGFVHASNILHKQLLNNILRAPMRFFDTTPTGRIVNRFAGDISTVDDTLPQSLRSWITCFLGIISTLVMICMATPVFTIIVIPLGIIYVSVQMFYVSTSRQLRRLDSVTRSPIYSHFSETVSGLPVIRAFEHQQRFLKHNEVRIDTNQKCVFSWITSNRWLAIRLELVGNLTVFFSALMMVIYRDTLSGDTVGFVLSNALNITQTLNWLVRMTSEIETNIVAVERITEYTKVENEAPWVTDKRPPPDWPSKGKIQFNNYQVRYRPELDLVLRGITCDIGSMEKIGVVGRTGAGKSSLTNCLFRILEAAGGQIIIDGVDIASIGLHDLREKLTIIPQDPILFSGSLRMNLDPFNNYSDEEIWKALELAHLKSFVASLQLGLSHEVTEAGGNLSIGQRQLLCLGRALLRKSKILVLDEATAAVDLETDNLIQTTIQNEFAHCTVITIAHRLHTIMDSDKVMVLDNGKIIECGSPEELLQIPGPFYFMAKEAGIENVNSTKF
Procedure, shortened: as §1

BSEP = BSEP (Homo sapiens, UniProt O95342); assay: BSEP inhibition in sandwich-cultured human hepatocytes
Procedure, shortened: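 Sandwich-cultured human hepatocytes were used. Probe substrate was taurocholic acid, with cyclosporin as reference inhibitor. Probe transport was measured without and with test compound to derive IC50. Protein was added to the medium for one tested compound, permitting a higher test concentration.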

CYP2D6 = CYP2D6 (Homo sapiens, UniProt P10635); assay: CYP2D6 inhibition in human liver microsomes
CYP2D6, sequence (P10635 whole entry): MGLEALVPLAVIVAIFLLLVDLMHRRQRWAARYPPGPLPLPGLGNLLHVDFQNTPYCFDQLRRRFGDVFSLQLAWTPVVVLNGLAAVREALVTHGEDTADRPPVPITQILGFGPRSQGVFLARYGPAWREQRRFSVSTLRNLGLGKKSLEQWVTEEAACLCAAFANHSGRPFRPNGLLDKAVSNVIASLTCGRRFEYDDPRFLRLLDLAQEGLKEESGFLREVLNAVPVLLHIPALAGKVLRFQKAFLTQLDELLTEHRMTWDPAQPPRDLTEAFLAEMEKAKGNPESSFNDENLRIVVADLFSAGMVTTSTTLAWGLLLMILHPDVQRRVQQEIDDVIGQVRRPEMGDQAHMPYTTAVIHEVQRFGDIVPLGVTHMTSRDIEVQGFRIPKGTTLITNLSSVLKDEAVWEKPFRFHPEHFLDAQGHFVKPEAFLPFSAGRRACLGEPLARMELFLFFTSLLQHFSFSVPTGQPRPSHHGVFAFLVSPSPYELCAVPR
Procedure, shortened: as §2

CYP2C19 = CYP2C19 (Homo sapiens, UniProt P33261); assay: CYP2C19 inhibition in human liver microsomes
CYP2C19, sequence (P33261 whole entry): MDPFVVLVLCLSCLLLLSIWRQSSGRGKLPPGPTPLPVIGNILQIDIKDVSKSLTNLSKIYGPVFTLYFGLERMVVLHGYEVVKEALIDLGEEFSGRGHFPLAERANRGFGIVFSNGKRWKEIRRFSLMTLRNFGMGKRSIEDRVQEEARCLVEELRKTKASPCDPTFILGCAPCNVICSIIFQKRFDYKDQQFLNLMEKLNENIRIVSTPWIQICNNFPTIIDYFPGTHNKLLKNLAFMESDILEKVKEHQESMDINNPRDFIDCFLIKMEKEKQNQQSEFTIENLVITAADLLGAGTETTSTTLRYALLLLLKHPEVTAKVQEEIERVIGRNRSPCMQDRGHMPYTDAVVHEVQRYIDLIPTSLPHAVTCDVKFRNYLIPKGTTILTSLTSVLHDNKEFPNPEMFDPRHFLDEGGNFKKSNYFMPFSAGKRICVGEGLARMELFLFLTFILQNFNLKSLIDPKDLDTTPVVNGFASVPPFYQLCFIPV
Procedure, shortened: as §2

OCT1 [1] = target: T1, OCT1 (Homo sapiens, UniProt O15245); assay: OCT1 uptake inhibition in transfected HEK cells
T1 sequence (O15245 1-554): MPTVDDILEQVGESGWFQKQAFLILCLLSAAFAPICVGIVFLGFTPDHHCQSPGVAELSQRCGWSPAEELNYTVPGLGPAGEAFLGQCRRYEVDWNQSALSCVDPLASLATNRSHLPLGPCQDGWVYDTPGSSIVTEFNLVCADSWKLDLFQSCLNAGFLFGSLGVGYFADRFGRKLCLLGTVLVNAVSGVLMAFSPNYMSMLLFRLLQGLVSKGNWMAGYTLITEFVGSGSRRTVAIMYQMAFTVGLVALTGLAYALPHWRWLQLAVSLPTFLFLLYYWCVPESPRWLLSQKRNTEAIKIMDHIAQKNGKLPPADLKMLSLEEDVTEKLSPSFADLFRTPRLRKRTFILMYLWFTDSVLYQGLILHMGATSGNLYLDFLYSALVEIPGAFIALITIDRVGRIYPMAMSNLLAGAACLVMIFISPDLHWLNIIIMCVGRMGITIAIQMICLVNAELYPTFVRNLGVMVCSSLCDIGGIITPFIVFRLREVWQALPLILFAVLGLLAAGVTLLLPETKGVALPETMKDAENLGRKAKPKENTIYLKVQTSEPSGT
Procedure, shortened: as §3

OAT3 = OAT3 (Homo sapiens, UniProt Q8TCC7); assay: OAT3 uptake inhibition in transfected HEK cells
OAT3, sequence (Q8TCC7 whole entry): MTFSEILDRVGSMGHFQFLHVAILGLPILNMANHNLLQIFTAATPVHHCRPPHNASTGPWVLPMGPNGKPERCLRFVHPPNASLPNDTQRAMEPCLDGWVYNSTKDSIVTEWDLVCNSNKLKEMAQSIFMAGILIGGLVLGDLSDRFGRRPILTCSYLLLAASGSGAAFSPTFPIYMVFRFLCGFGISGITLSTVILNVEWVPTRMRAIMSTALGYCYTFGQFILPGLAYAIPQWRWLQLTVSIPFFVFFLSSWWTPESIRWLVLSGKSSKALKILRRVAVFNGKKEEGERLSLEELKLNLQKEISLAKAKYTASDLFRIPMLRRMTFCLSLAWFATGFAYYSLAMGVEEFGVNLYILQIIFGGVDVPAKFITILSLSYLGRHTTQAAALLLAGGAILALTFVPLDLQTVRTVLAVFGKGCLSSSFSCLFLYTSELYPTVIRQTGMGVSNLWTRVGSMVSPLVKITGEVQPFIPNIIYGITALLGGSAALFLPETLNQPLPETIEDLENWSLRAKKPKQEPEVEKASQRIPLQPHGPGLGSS
Procedure, shortened: as §3

OCT1 [2] = target: T1, OCT1; assay: Cellular uptake in OCT1-transfected HEK cells; conditions: not affected by decynium-22
Procedure, shortened: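 Cellular uptake of test compound was measured in HEK cells transfected to overexpress OATP1B1, OATP1B3 or OCT1. Vector-control cells were run in parallel. Standard inhibitors and probe substrates were included; decynium-22 served as OCT1 inhibitor, rifamycin as OATP inhibitor.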

OCT2 = OCT2 (Homo sapiens, UniProt O15244); assay: OCT2 uptake inhibition in transfected HEK cells
OCT2, sequence (O15244 whole entry): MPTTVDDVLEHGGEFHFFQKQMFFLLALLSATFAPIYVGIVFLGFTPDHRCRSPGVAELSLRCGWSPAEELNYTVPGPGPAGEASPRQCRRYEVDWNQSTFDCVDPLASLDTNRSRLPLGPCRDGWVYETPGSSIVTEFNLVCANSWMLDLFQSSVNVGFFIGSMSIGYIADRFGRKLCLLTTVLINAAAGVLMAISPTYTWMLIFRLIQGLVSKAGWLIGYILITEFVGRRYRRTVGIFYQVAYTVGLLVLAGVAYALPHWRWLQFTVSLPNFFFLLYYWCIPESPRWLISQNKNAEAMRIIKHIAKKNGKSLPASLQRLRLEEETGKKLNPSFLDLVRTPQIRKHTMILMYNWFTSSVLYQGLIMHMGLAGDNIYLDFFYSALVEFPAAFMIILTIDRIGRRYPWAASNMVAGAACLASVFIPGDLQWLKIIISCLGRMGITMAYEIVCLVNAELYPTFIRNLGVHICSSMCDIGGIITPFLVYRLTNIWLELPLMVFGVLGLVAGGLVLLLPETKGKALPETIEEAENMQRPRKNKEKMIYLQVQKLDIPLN
Procedure, shortened: as §3

CYP2C9 = CYP2C9 (Homo sapiens, UniProt P11712); assay: CYP2C9 inhibition in human liver microsomes
CYP2C9, sequence (P11712 whole entry): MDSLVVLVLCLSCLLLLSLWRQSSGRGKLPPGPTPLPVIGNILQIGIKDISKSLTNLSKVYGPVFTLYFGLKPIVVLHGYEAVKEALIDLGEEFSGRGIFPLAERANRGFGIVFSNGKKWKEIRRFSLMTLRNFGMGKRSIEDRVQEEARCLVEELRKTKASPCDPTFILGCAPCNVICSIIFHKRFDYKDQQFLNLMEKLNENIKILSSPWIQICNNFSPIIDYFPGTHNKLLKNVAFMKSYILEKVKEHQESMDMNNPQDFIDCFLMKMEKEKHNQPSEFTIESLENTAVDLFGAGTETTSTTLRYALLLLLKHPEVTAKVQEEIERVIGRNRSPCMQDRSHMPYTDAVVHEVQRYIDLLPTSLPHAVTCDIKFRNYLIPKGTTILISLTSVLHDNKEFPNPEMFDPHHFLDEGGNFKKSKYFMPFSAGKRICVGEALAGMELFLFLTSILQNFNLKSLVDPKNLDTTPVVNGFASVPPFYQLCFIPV
Procedure, shortened: as §2

CYP2A6 = target: T2, CYP2A6 (Homo sapiens, UniProt P11509); assay: CYP2A6 inhibition in human liver microsomes
T2 sequence (P11509 1-494): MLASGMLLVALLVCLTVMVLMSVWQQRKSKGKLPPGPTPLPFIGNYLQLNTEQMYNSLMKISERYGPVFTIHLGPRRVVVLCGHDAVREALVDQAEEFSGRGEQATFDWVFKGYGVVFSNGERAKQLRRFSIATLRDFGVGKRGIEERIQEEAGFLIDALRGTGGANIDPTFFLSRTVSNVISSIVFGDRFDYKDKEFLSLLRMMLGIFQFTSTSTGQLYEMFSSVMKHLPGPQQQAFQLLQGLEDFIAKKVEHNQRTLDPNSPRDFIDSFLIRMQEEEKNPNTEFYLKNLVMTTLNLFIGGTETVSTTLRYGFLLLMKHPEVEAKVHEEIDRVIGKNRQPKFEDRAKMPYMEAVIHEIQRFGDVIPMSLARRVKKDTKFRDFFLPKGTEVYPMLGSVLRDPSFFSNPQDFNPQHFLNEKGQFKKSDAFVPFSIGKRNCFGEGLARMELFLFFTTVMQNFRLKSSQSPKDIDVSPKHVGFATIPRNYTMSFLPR
Procedure, shortened: as §2

## CC(O)c1cc(C(=O)N[C@@H](C)Cn2ccc(-c3ccc(C#N)c(Cl)c3)n2)[nH]n1 (some centres unmarked) [Darolutamide, darolutamide]
CYP3A4
  CYP3A4 induction as % of rifampicin response: 28%
  induction of CYP3A4 enzymatic activity: ≤ 5.3 fold
MATE2-K
  IC50: 9.5 µM
CYP2E1
  IC50: > 100 µM
OAT1
  IC50: > 50 µM
MRP2
  IC50: > 50 µM
BSEP
  IC50: > 60 µM
CYP2D6
  IC50: 81.9 µM
CYP2C19
  IC50: 64.1 µM
OCT1 [1]
  IC50: > 50 µM
OAT3
  IC50: 4.5 µM
OCT1 [2]
  uptake in OCT1-transfected HEK cells: no uptake
OCT2
  IC50: > 50 µM
CYP2C9
  IC50: 30.3 µM
CYP2A6
  IC50: > 100 µM

## CC(=O)c1cc(C(=O)N[C@@H](C)Cn2ccc(-c3ccc(C#N)c(Cl)c3)n2)[nH]n1 [Keto-darolutamide, keto-darolutamide]
CYP3A4
  induction of CYP3A4 enzymatic activity: ≤ 5.4 fold
MATE2-K; read-out: IC50, MATE2 K, HEK cells, substrate metformin, reference pyrimethamine
  IC50: 3 µM
CYP2E1; read-out: IC50, CYP2E1, human liver microsomes, substrate chlorzoxazone
  IC50: > 100 µM
OAT1; read-out: IC50, OAT1, HEK cells, substrate PAH, reference probenecid
  IC50: > 2 µM
MRP2; read-out: IC50, MRP2, HEK cells, substrate CDCF, reference benzbromarone
  IC50: > 10 µM
BSEP; read-out: IC50, BSEP, sandwich-cultured human hepatocytes, taurocholic acid/cyclosporin, higher test concentration possible because of addition of protein to the assay media
  IC50: > 300 µM
CYP2D6; read-out: IC50, CYP2D6, human liver microsomes, substrate bufuralol
  IC50: 51.9 µM
CYP2C19; read-out: IC50, CYP2C19, human liver microsomes, substrate S-mephenytoin
  IC50: 39.5 µM
OCT1 [1]; read-out: IC50, OCT1, HEK cells, substrate 3H-MPP+, reference decynium 22
  IC50: > 10 µM
OAT3; read-out: IC50, OAT3, HEK cells, substrate furosemide, reference probenecid
  IC50: > 2 µM
OCT1 [2]
  uptake in OCT1-transfected HEK cells: no uptake
OCT2; read-out: IC50, OCT2, HEK cells, substrate 3H-MPP+, reference imipramine
  IC50: > 2 µM
CYP2C9; read-out: IC50, CYP2C9, human liver microsomes, substrate diclofenac
  IC50: 9.6 µM
CYP2A6; read-out: IC50, CYP2A6, human liver microsomes, substrate coumarin
  IC50: > 100 µM
